Legend:
[1] = biological target: T1, Adenosine receptor A3 (Homo sapiens) (UniProt P0DMS8); experiment: (§1) Displacement of specific [125 I]AB-MECA binding at human Adenosine A3 receptor expressed in HEK cells; format: cell-based; details: HEK293
T1 sequence (whole entry): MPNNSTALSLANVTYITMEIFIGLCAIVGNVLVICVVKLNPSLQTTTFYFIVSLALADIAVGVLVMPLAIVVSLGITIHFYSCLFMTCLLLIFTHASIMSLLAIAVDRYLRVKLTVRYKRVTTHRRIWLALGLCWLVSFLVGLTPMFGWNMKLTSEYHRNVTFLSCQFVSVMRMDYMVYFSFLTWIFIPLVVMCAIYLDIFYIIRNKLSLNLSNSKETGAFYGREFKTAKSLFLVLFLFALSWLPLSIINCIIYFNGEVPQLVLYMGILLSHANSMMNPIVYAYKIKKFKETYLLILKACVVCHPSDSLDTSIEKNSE

Adenosine receptor A2a = Adenosine receptor A2a (Rattus norvegicus, UniProt P30543); experiment: Inhibition of [3H]-CGS- 21680 binding to Adenosine A2A receptor in rat striatal membranes.; format: cell membranes, Membrane
Adenosine receptor A1 = biological target: T2, Adenosine receptor A1 (Rattus norvegicus, UniProt P25099); experiment: (§2) Displacement of specific [3H]-CGS- 21680R-PIA binding to Adenosine A1 receptor in rat brain membranes.; format: cell membranes; details: in the assay text read “[3H]R-PIA” for “[3H]-CGS- 21680R-PIA”
T2 sequence (P25099 whole entry): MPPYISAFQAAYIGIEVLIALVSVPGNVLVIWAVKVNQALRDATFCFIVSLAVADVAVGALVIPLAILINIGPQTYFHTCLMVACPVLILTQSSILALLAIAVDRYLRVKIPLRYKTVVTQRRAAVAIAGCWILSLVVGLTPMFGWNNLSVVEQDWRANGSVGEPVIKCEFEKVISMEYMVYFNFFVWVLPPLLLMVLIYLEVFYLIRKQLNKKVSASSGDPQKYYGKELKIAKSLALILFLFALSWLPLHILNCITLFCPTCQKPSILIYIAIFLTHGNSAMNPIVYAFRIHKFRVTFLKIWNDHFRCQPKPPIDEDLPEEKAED
Procedure, shortened: (§3)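 A1 binding used [3H]R-PIA on rat cerebral cortex membranes. Adenosine deaminase (3 units/mL) was included in membrane preparation, in a 30 min preincubation at 30 °C, and throughout radioligand incubation. Competitors were DMSO stocks diluted in buffer, with DMSO never above 2%.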

Adenosine receptor A3 [2] = biological target: T3, Adenosine receptor A3 (Homo sapiens, UniProt P0DMS8); experiment: as §1; format: cell-based, HEK293
T3 sequence (P0DMS8 whole entry): T1 sequence (whole entry)
Procedure, shortened: (§4)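 Membranes from HEK-293 cells stably expressing human A3 receptor (clone HS-21a), or from CHO cells stably expressing rat A3 receptor (rat: n = 3-5), in 50 mM Tris, 10 mM Mg2+, 1 mM EDTA, pH 8.0. Membranes at 0.3 mg protein/mL with [125I]AB-MECA at 0.3 nM final. Nonspecific binding defined with R-PIA. Competitors were dissolved in DMSO (≤2% final) and tested at ≥5 concentrations spanning 3 log units. Bound ligand was separated by GF/B filtration with three buffer rinses; Ki was derived.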

Rattus norvegicus [3] = species on record: Rattus norvegicus; experiment: Ratio of binding affinities for rat A1 receptor against human A3 receptor, [Ki(rA1) / Ki (hA3)].
Procedure, shortened: (§5)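 Ratio of Ki values from binding assays. For A3, [125I]AB-MECA (final 0.3 nM) bound membranes of HEK-293 cells expressing human A3 (clone HS-21a) or CHO cells expressing rat A3, in Tris/Mg2+/EDTA buffer at pH 8.0. For rat A1, [3H]R-PIA bound cerebral cortex membranes, with adenosine deaminase (3 units/mL) present, including a 30 min preincubation at 30 °C.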

[4] = biological target: T4, Adenosine receptor A1 (Rattus norvegicus) (UniProt P25099); experiment: as §2; format: cell membranes; details: concentration not given here; procedure, shortened: as §3
T4 sequence (whole entry): T2 sequence (P25099 whole entry)

[5] = biological target: Adenosine receptor A2a (Rattus norvegicus) (UniProt P30543); experiment: Displacement of specific [3H]-CGS- 21680 binding to Adenosine A2A receptor in rat striatal membranes; format: cell membranes; design: concentration or dose not given beside the values; details: Membrane, concentration not given here
Procedure, shortened: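 Rat striatal membranes labelled with [3H]CGS 21680 for A2A binding. Adenosine deaminase (3 units/mL) was present during membrane preparation, during a 30 min preincubation at 30 °C, and during radioligand incubation. Competitors were dissolved in DMSO and diluted in buffer (DMSO ≤2%).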

Rattus norvegicus [6] = species on record: Rattus norvegicus; experiment: Ratio of the binding affinities against rat A3 receptor / human A3 receptor, Ki(rA1) / Ki (hA3).; procedure, shortened: as §5
Rattus norvegicus [7] = species on record: Rattus norvegicus; experiment: Ratio of the binding affinities against rat A3 receptor / rat A3 receptor, Ki(rA1) / Ki (rA3).; procedure, shortened: as §5
Adenosine receptor A3 [8] = biological target: T5, Adenosine receptor A3 (Rattus norvegicus, UniProt P28647); experiment: Displacement of specific [125I]AB-MECA binding at rat Adenosine A3 receptor stably expressed in CHO cells; format: cell-based
T5 sequence (P28647 whole entry): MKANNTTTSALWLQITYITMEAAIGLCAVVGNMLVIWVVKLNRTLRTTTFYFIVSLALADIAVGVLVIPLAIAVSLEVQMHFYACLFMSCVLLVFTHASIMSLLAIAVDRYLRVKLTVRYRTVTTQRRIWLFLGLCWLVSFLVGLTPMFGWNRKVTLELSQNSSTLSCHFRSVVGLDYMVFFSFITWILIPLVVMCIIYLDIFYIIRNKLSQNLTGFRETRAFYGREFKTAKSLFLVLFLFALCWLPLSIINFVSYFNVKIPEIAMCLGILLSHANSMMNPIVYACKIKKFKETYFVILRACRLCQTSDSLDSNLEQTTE

[9] = biological target: T1, Adenosine receptor A3 (Homo sapiens); experiment: as §1; format: cell-based; details: HEK293; concentration not given here; procedure, shortened: as §4

Adenosine receptor A2a, sequence (P30543 whole entry): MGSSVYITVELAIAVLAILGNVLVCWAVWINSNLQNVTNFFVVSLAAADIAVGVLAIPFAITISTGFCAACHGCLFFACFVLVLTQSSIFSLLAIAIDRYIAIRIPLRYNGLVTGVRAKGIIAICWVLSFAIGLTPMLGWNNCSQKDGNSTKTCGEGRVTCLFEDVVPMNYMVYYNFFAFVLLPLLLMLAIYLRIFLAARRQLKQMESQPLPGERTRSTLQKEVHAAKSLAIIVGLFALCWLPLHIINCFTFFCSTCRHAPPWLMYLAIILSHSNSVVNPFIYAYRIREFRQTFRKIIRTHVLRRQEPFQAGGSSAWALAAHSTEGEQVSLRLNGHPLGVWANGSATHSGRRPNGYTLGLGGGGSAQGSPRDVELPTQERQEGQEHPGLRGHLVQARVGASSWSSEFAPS
Adenosine receptor A2a (Rattus norvegicus), sequence (P30543 whole entry): as above

| SMILES | pKi [1] | Ki (Adenosine receptor A1) | Ratio (Rattus norvegicus [3]) | further results |
| --- | --- | --- | --- | --- |
| CCCCc1nc(-c2ccccc2)c(C(=O)OCC)c(CC)c1C(=O)SCC | 7.46 | – | – | – |
| CCOC(=O)c1c(C)nc(-c2ccccc2)c(C(=O)OCC)c1C | 5.35 | – | – | – |
| CCOC(=O)c1c(-c2ccccc2)nc(CC)c(C(=O)SCC)c1CCN1C(=O)c2ccccc2C1=O | 6.61 | 0.49 µM | 2 | Ki (Adenosine receptor A2a): 1.14 µM; Ki (Adenosine receptor A3 [2]): 0.243 µM |
| CCOC(=O)c1c(C)nc(-c2ccccc2)c(C(=O)OCC)c1CC | 6.75 | – | – | – |
| CCCOC(=O)c1c(-c2cccc(F)c2)nc(CC)c(C(=O)SCC)c1CCC | 7.54 | 8.2 µM | 280 | Ki (Adenosine receptor A2a): 28.1 µM; Ki (Adenosine receptor A3 [2]): 0.0289 µM |
| CCOC(=O)c1c(-c2ccccc2)nc(C)c(C(=O)SCCOC)c1CC | 6.78 | – | – | – |
| CCOC(=O)c1c(C2CCCC2)nc(CC)c(C(=O)SCC)c1CC | 5.47 | – | – | – |
| CCOC(=O)c1c(-c2ccccc2)nc(CCOC)c(C(=O)SCC)c1CC | 7.77 | – | – | – |
| CCCOC(=O)c1c(-c2ccccc2)nc(CC)c(C(=O)SCC)c1CCCO | 6.77 | – | – | – |
| CCCOC(=O)c1c(-c2ccccc2)nc(CC)c(C(=O)SCCOC2CCCCO2)c1CCC (configuration not stated) | – | – | – | Ki (Adenosine receptor A3 [2]): 0.517 µM; inhibition [4]: 18%; inhibition [5]: < 10% |
| CCOC(=O)c1c(C)nc(-c2ccccc2)c(C(=O)OCC)c1C(OC)OC | 6.11 | – | – | – |
| CCCOC(=O)c1c(C)nc(-c2ccccc2)c(C(=O)OCC)c1C | 6.67 | – | – | – |
| CCCSC(=O)c1c(CC)nc(-c2ccccc2)c(C(=O)OCC)c1CC | 7.8 | – | – | – |
| CCOC(=O)c1c(-c2ccccc2)nc(CC)c(C(=O)SCC)c1CC | 7.67 | 0.041 µM | > 3000 | Ratio (Rattus norvegicus [6]): 21; Ratio (Rattus norvegicus [7]): > 100 |
| CCCOC(=O)c1c(CCC)c(C(=O)SCC)c(CC)[n+](C)c1-c1ccccc1 | 5.59 | – | > 50 | Ki (Adenosine receptor A3 [8]): 4.26 µM; inhibition [4]: < 10%; inhibition [5]: < 10%; Ratio (Rattus norvegicus [6]): 2.1; Ratio (Rattus norvegicus [7]): > 23 |
| CCOC(=O)c1c(CC)nc(-c2ccccc2)c(C(=O)OCC)c1C | 6.92 | – | – | – |
| CCCc1c(C(=O)SCC)c(C)nc(-c2ccccc2)c1C(=O)OCC | 6.71 | – | – | – |
| CCSC(=O)c1c(C)nc(-c2ccccc2)c(C(=O)OCc2ccccc2)c1CC | 5.58 | – | – | – |
| CCCOC(=O)c1c(-c2ccccc2)nc(CC)c(C(=O)SCCF)c1CCC | 7.26 | 8.22 µM | 150 | Ki (Adenosine receptor A2a): 24.8 µM; Ki (Adenosine receptor A3 [2]): 0.0551 µM |
| CCSC(=O)c1c(CC)nc(-c2ccccc2)c(C(=O)OCCF)c1CC | 8.37 | 11.5 µM | 2700 | Ki (Adenosine receptor A2a): 7.33 µM; Ki (Adenosine receptor A3 [8]): 0.6 µM; Ratio (Rattus norvegicus [6]): 140; Ratio (Rattus norvegicus [7]): 19 |
| CCCc1c(C(=O)SCC)c(CC)nc(-c2ccccc2)c1C(=O)OCC(F)(F)C(F)(F)F | 6.35 | 5.68 µM | 13 | Ki (Adenosine receptor A2a): 14 µM; Ki (Adenosine receptor A3 [2]): 0.446 µM |
| CCCOC(=O)c1c(-c2ccccc2)nc(CC)c2c1CCOC2=O | – | 11.2 µM | – | inhibition [9]: < 10%; inhibition [5]: 20% |
| CCOC(=O)c1c(-c2ccccc2)nc(C)c(C(=O)SCC)c1CC | 7.37 | – | – | – |
| CCCc1c(C(=O)SCC)c(CC)nc(-c2ccccc2)c1C(=O)OCCCF | 8.01 | 6.05 µM | 630 | Ki (Adenosine receptor A2a): 9.67 µM; Ki (Adenosine receptor A3 [8]): 0.512 µM; Ki (Adenosine receptor A3 [2]): 0.00967 µM; Ratio (Rattus norvegicus [6]): 53; Ratio (Rattus norvegicus [7]): 12 |

— ChEMBL document CHEMBL1132588, “Synthesis, CoMFA analysis, and receptor docking of 3,5-diacyl-2, 4-dialkylpyridine derivatives as selective A3 adenosine receptor antagonists” (J Med Chem, 1999)
